Among the data in ChEMBL document CHEMBL1687849, “Lauroside B, a megastigmane glycoside from Laurus nobilis (bay laurel) leaves, induces apoptosis in human melanoma cell lines by inhibiting NF-κB activation” (J Nat Prod, 2011) are Activity and inhibition values, retold here.

The source made the active and inactive calls. No cut-off for these calls is given here.

The test system of data set [1] is A-375. Briefly: Induction of apoptosis in human A375 cells assessed as early apoptotic cells at 20 uM after 48 hrs by annexin V/propidium iodide based flow cytometry. The class given is functional. In short, it runs like this:
(§1)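 A375 cells attached overnight, then treated 48 h with test compound (30 μM) or curcumin (20 μM). Adherent and floating cells pooled, washed in PBS and resuspended at 10^6/mL in HEPES pH 7.4/NaCl/CaCl2 binding buffer. 10^5 cells stained 15 min at room temperature in the dark with FITC-annexin V and PI, then flow cytometry. Quadrants scored as early apoptotic, late apoptotic or necrotic. Three experiments.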

The subject of data set [2] is A-375. Briefly: Induction of apoptosis in human A375 cells assessed as late apoptotic cells at 20 uM after 48 hrs by annexin V/propidium iodide based flow cytometry. The class given is functional. In short, it runs like this:
as §1
Background: A flow cytometer gives signals particle by particle.

Data set [3] has as its system A-375. Nature of the data set: Induction of apoptosis in human A375 cells assessed as necrotic apoptotic cells at 20 uM after 48 hrs by annexin V/propidium iodide based flow cytometry. Type of data set: functional. In short, it runs like this: as §1
The test system of data set [4] is A-375. Nature of the data set: Antiproliferative activity against human A375 cells at 3 to 30 uM by MTT assay. The class given is functional, cell-based. The note with it: TDE = time-dependent effect. The method, boiled down:
(§2)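 Cells grown in DMEM with 10% FBS, glutamine, HEPES and antibiotics at 37 °C, 5% CO2. Seeded at 1×10^4 cells/well and treated at 3, 10 or 30 μM for 24, 48 or 72 h. MTT (5 mg/mL stock) then added for 3 h at 37 °C. Crystals dissolved in 50% DMF/20% SDS pH 4.5; OD read at 620 nm. n = 3, mean ± SEM, ANOVA with Bonferroni.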
(Formazan colour is commonly taken as a measure of viable cells.)

For data set [5], the system named is WM-115. Nature of the data set: Antiproliferative activity against human WM115 cells at 3 to 30 uM by MTT assay. The class given is functional, cell-based. The note with it: TDE = time-dependent effect. The method, boiled down: as §2
For data set [6], the system named is SK-MEL-28. Briefly: Antiproliferative activity against human SK-MEL-28 cells at 3 to 30 uM by MTT assay. The class given is functional, cell-based. As to conditions: TDE = time-dependent effect. In short, it runs like this: as §2
In data set [7] the test system is A-375. Nature of the data set: Antiproliferative activity against human A375 cells after 24 to 72 hrs by MTT assay. Type of data set: functional, cell-based. In short, it runs like this: as §2
Data set [8] deals with WM-115. Briefly: Antiproliferative activity against human WM115 cells after 24 to 72 hrs by MTT assay. The class given is functional, cell-based. The method, boiled down: as §2
The test system of data set [9] is SK-MEL-28. Nature of the data set: Antiproliferative activity against human SK-MEL-28 cells after 24 to 72 hrs by MTT assay. Type of data set: functional, cell-based. In short, it runs like this: as §2
In data set [10] the test system is A-375. Nature of the data set: Antiproliferative activity against human A375 cells at 30 uM after 72 hrs by MTT assay. Type of data set: functional. As to conditions: A-375, 72 h. In short, it runs like this: as §2
Data set [11] relates to WM-115. Nature of the data set: Antiproliferative activity against human WM115 cells at 30 uM after 72 hrs by MTT assay. The note with it: WM-115, 72 h. The class given is functional. In short, it runs like this:
as §2

For data set [12], the system named is SK-MEL-28. Briefly: Antiproliferative activity against human SK-MEL-28 cells at 30 uM after 72 hrs by MTT assay. Type of data set: functional. As to conditions: SK-MEL-28, 72 h. In short, it runs like this: as §2
A short description of data set [13]: Antiproliferative activity against human NHEM at 3 to 30 uM after 24 to 72 hrs by MTT assay. The method, boiled down: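 Normal human epidermal melanocytes grown in melanocyte growth medium 2. Seeded at 1×10^4 cells/well and treated at 3, 10 or 30 μM for 24, 48 or 72 h. MTT (5 mg/mL stock) then added for 3 h at 37 °C. Formazan dissolved in 50% DMF/20% SDS pH 4.5; absorbance at 620 nm.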

The test system of data set [14] is A-375. Nature of the data set: Induction of apoptosis in human A375 cells assessed as early apoptotic cells at 30 uM after 48 hrs by annexin V/propidium iodide based flow cytometry. The class given is functional. The method, boiled down:
as §1

The test system of data set [15] is A-375. Nature of the data set: Induction of apoptosis in human A375 cells assessed as late apoptotic cells at 30 uM after 48 hrs by annexin V/propidium iodide based flow cytometry. Type of data set: functional. The method, boiled down:
as §1

Data set [16] deals with A-375. Nature of the data set: Induction of apoptosis in human A375 cells assessed as necrotic apoptotic cells at 30 uM after 48 hrs by annexin V/propidium iodide based flow cytometry. Type of data set: functional. In short, it runs like this:
as §1

The subject of data set [17] is A-375. Nature of the data set: Activation of caspase 3 in human A375 cells assessed as reduction in pro-caspase 3 at 30 uM by Western blot analysis. Type of data set: functional, cell-based. The note with it: TDE = time-dependent effect. In short, it runs like this:
(§3)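 Whole-cell A375 lysates collected 0, 1, 2, 4 and 8 h after 30 μM treatment, made in Tris/HCl pH 7.4 buffer with 0.1% Triton X-100, EDTA, vanadate, PMSF and protease inhibitors. 20 μg protein per lane on SDS-PAGE and nitrocellulose. Probed overnight at 4 °C for pro-caspase-3 and PARP, with β-actin; HRP secondary, ECL detection. Three separate experiments.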
In general terms: Immunoblotting shows a protein as a band on a membrane.

The subject of data set [18] is A-375. Nature of the data set: Inhibition of NF-kappaB activation in human A375 cells assessed as IkappaB-alpha degradation at 30 uM by Western blot analysis. The class given is cell-based. As to conditions: TDE = time-dependent effect. The method, boiled down:
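A375 cells treated at 30 μM for 1, 2, 4 and 8 h. Cytosolic extracts (40 μg protein) run on SDS-PAGE and transferred to nitrocellulose. Probed overnight at 4 °C for IκB-α, HRP secondary, ECL detection. Three separate experiments.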

Data set [19] concerns A-375. Nature of the data set: Inhibition of NF-kappaB DNA binding activity in human A375 cells at 30 uM after 1 hr by electrophoretic mobility shift assay. The class given is cell-based. The method, boiled down: (§4)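 A375 cells treated at 30 μM; whole-cell extracts taken at 0, 1, 2, 4, 8 and 24 h. Extract (12 μg protein in 0.1% Triton X-100 buffer) incubated 30 min with 32P-labelled κB probe. Complexes resolved on nondenaturing 4% polyacrylamide gel and quantified by phosphorimaging, normalized to the nonspecific protein-DNA complex in the same lane. Three experiments.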

Data set [20] has as its system A-375. Briefly: Inhibition of NF-kappaB DNA binding activity in human A375 cells at 30 uM after 2 hrs by electrophoretic mobility shift assay. Type of data set: cell-based. In short, it runs like this: as §4
Data set [21] has as its system A-375. Nature of the data set: Inhibition of NF-kappaB DNA binding activity in human A375 cells at 30 uM after 4 hrs by electrophoretic mobility shift assay. The class given is cell-based. The method, boiled down: as §4
In data set [22] the test system is A-375. Briefly: Inhibition of NF-kappaB DNA binding activity in human A375 cells at 30 uM after 8 hrs by electrophoretic mobility shift assay. The class given is cell-based. In short, it runs like this:
as §4

For data set [23], the system named is A-375. Nature of the data set: Inhibition of NF-kappaB DNA binding activity in human A375 cells at 30 uM after 24 hrs by electrophoretic mobility shift assay. The class given is cell-based. The method, boiled down:
as §4

Data set [24] in a line: Decrease in NFkappaB-mediated XIAP gene expression in human A375 cells at 30 uM after 8 hrs by Western blot analysis. Type of data set: cell-based. The note with it: A-375.
A short description of data set [25]: Decrease in NFkappaB-mediated c-FLIP gene expression in human A375 cells at 30 uM after 8 hrs by Western blot analysis. Type of data set: cell-based. As to conditions: A-375.
Data set [26] relates to A-375. Briefly: Activation of caspase 3 in human A375 cells assessed as cleavage of substrate PARP at 30 uM by Western blot analysis. The class given is functional, cell-based. The method, boiled down: as §3

For `COc1cc(/C=C/C(=O)CC(=O)/C=C/c2ccc(O)c(OC)c2)ccc1O` [CURCUMIN], the Activity with A-375 [1] amounted to 3.4%; with A-375 [2], 80%; in the data set with A-375 [3] it was 10.3%.

In general, inhibition refers to how much of the control response was suppressed. Consider `C[C@H](/C=C/[C@@]1(O)[C@H](CO)CC(=O)CC1(C)C)O[C@@H]1O[C@H](CO)[C@@H](O)[C@H](O)[C@H]1O` [LAUROSIDE B], for which the inhibition entry in the data set on A-375 [4] was “tde”; in the data set with WM-115 [5] it was “tde”; with SK-MEL-28 [6] it was “tde”; in the data set with A-375 [7] it was “Dose-dependent effect”; in the data set with WM-115 [8] it was “Dose-dependent effect”; in the data set with SK-MEL-28 [9], “Dose-dependent effect”. In addition, the inhibition was 6% in the data set on A-375 [19]; 20% in the data set on A-375 [20]; 60% in the data set with A-375 [21]; 86% with A-375 [22]; 100% in the data set with A-375 [23]. For the same molecule, the inhibition at 30 µM in the data set on A-375 [10] was 65%; in the data set on WM-115 [11], 50%; in the data set on SK-MEL-28 [12], 33%. The Activity result was “Non-toxic” in [13]; 0.6% in the data set on A-375 [14]; 35% in the data set on A-375 [15]; 5.1% in the data set on A-375 [16]; “tde” in the data set with A-375 [17]; “tde” in the data set on A-375 [18]. Besides, the outcome (in data set [24]; in [25]; in the data set on A-375 [26]) was Active.
